Experimental data published in ChEMBL document CHEMBL4689842, “EUbOPEN Chemogenomics Library wave 1” (2021).

Test system: HEK-293T
Experiment: Multiplex assay against HEK293T;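 as to Population Tubulin-Different-Phenotype (%): share of the cells with healthy nuclei that show this phenotype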
Format: toxicity, cell-based
Conditions: human
Method in brief: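 Cells were classed with CellPathfinder machine-learning gating, first as Hoechst high-intensity objects or normal cells, then (normal cells) as healthy, pyknosed or fragmented nuclei, and finally (pyknosed cells) as mitotic or apoptotic. Staining of live cells at seeding used Hoechst33342, BioTracker Green Microtubule Cytoskeleton Dye, MitoTracker Red and Annexin V Alexa Fluor 680, with imaging on a CQ1 microscope at 37°C and 5% CO2 after compound addition. Tubulin, mitochondrial-mass and membrane-permeability phenotypes are per cents of healthy-nucleus cells.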

[1] = 12 h, 1 µM, compound concentration 1 uM, replicate 1
[2] = 12 h, 1 µM, compound concentration 1 uM, replicate 2
[3] = 12 h, 10 µM, compound concentration 10 uM, replicate 1
[4] = 12 h, 10 µM, compound concentration 10 uM, replicate 2
[5] = 24 h, 1 µM, compound concentration 1 uM, replicate 1
[6] = 24 h, 1 µM, compound concentration 1 uM, replicate 2
[7] = 24 h, 10 µM, compound concentration 10 uM, replicate 1
[8] = 24 h, 10 µM, compound concentration 10 uM, replicate 2
[9] = 48 h, 1 µM, compound concentration 1 uM, replicate 1
[10] = 48 h, 1 µM, compound concentration 1 uM, replicate 2
[11] = 48 h, 10 µM, compound concentration 10 uM, replicate 1
[12] = 48 h, 10 µM, compound concentration 10 uM, replicate 2

CCN1CCN(Cc2ccc(Nc3ncc(F)c(-c4cc(F)c5nc(C)n(C(C)C)c5c4)n3)nc2)CC1.CS(=O)(=O)O
Population Apoptotic (%) [1]: 60% | Population Fragmented Nuclei (%) [1]: 17% | Population Healthy Nuclei (%) [1]: 19% | Population Hoechst High Intensity Objects (%) [1]: 17% | Population Membrane Permeable-Phenotype (%) [1]: 0% | Population Mitochondria Different-Phenotype (%) [1]: 94% | Population Mitotic Cells (%) [1]: 40% | Population Normal (%) [1]: 82% | Population Pyknosed Nuclei (%) [1]: 63% | Population Tubulin-Different-Phenotype (%) [1]: 92% | Total Cell Count [1]: 249 | Population Apoptotic (%) [2]: 40% | Population Fragmented Nuclei (%) [2]: 7% | Population Healthy Nuclei (%) [2]: 27% | Population Hoechst High Intensity Objects (%) [2]: 4% | Population Membrane Permeable-Phenotype (%) [2]: 14% | Population Mitochondria Different-Phenotype (%) [2]: 83% | Population Mitotic Cells (%) [2]: 59% | Population Normal (%) [2]: 95% | Population Pyknosed Nuclei (%) [2]: 64% | Population Tubulin-Different-Phenotype (%) [2]: 81% | Total Cell Count [2]: 181 | Population Apoptotic (%) [3]: 74% | Population Fragmented Nuclei (%) [3]: 14% | Population Healthy Nuclei (%) [3]: 1% | Population Hoechst High Intensity Objects (%) [3]: 25% | Population Membrane Permeable-Phenotype (%) [3]: 0% | Population Mitochondria Different-Phenotype (%) [3]: 33% | Population Mitotic Cells (%) [3]: 25% | Population Normal (%) [3]: 74% | Population Pyknosed Nuclei (%) [3]: 84% | Population Tubulin-Different-Phenotype (%) [3]: 66% | Total Cell Count [3]: 289 | Population Apoptotic (%) [4]: 62% | Population Fragmented Nuclei (%) [4]: 12% | Population Healthy Nuclei (%) [4]: 25% | Population Hoechst High Intensity Objects (%) [4]: 21% | Population Membrane Permeable-Phenotype (%) [4]: 2% | Population Mitochondria Different-Phenotype (%) [4]: 79% | Population Mitotic Cells (%) [4]: 37% | Population Normal (%) [4]: 79% | Population Pyknosed Nuclei (%) [4]: 62% | Population Tubulin-Different-Phenotype (%) [4]: 97% | Total Cell Count [4]: 219 | Population Apoptotic (%) [5]: 63% | Population Fragmented Nuclei (%) [5]: 19% | Population Healthy Nuclei (%) [5]: 32% | Population Hoechst High Intensity Objects (%) [5]: 18% | Population Membrane Permeable-Phenotype (%) [5]: 0% | Population Mitochondria Different-Phenotype (%) [5]: 100% | Population Mitotic Cells (%) [5]: 36% | Population Normal (%) [5]: 81% | Population Pyknosed Nuclei (%) [5]: 47% | Population Tubulin-Different-Phenotype (%) [5]: 95% | Total Cell Count [5]: 253 | Population Apoptotic (%) [6]: 51% | Population Fragmented Nuclei (%) [6]: 5% | Population Healthy Nuclei (%) [6]: 45% | Population Hoechst High Intensity Objects (%) [6]: 5% | Population Membrane Permeable-Phenotype (%) [6]: 2% | Population Mitochondria Different-Phenotype (%) [6]: 88% | Population Mitotic Cells (%) [6]: 48% | Population Normal (%) [6]: 94% | Population Pyknosed Nuclei (%) [6]: 48% | Population Tubulin-Different-Phenotype (%) [6]: 94% | Total Cell Count [6]: 201 | Population Apoptotic (%) [7]: 72% | Population Fragmented Nuclei (%) [7]: 23% | Population Healthy Nuclei (%) [7]: 0% | Population Hoechst High Intensity Objects (%) [7]: 23% | Population Membrane Permeable-Phenotype (%) [7]: 0% | Population Mitochondria Different-Phenotype (%) [7]: 0% | Population Mitotic Cells (%) [7]: 27% | Population Normal (%) [7]: 76% | Population Pyknosed Nuclei (%) [7]: 76% | Population Tubulin-Different-Phenotype (%) [7]: 0% | Total Cell Count [7]: 287 | Population Apoptotic (%) [8]: 79% | Population Fragmented Nuclei (%) [8]: 4% | Population Healthy Nuclei (%) [8]: 18% | Population Hoechst High Intensity Objects (%) [8]: 21% | Population Membrane Permeable-Phenotype (%) [8]: 3% | Population Mitochondria Different-Phenotype (%) [8]: 93% | Population Mitotic Cells (%) [8]: 20% | Population Normal (%) [8]: 78% | Population Tubulin-Different-Phenotype (%) [8]: 93% | Total Cell Count [8]: 213 | Population Apoptotic (%) [9]: 58% | Population Fragmented Nuclei (%) [9]: 29% | Population Healthy Nuclei (%) [9]: 28% | Population Hoechst High Intensity Objects (%) [9]: 17% | Population Membrane Permeable-Phenotype (%) [9]: 0% | Population Mitochondria Different-Phenotype (%) [9]: 81% | Population Mitotic Cells (%) [9]: 41% | Population Normal (%) [9]: 82% | Population Pyknosed Nuclei (%) [9]: 42% | Population Tubulin-Different-Phenotype (%) [9]: 89% | Total Cell Count [9]: 254 | Population Apoptotic (%) [10]: 62% | Population Fragmented Nuclei (%) [10]: 9% | Population Healthy Nuclei (%) [10]: 65% | Population Hoechst High Intensity Objects (%) [10]: 6% | Population Membrane Permeable-Phenotype (%) [10]: 1% | Population Mitochondria Different-Phenotype (%) [10]: 71% | Population Mitotic Cells (%) [10]: 37% | Population Normal (%) [10]: 93% | Population Pyknosed Nuclei (%) [10]: 24% | Population Tubulin-Different-Phenotype (%) [10]: 93% | Total Cell Count [10]: 243 | Population Apoptotic (%) [11]: 80% | Population Fragmented Nuclei (%) [11]: 27% | Population Healthy Nuclei (%) [11]: 0% | Population Hoechst High Intensity Objects (%) [11]: 27% | Population Membrane Permeable-Phenotype (%) [11]: 100% | Population Mitochondria Different-Phenotype (%) [11]: 100% | Population Mitotic Cells (%) [11]: 19% | Population Normal (%) [11]: 72% | Population Pyknosed Nuclei (%) [11]: 72% | Population Tubulin-Different-Phenotype (%) [11]: 0% | Total Cell Count [11]: 291 | Population Apoptotic (%) [12]: 83% | Population Fragmented Nuclei (%) [12]: 10% | Population Healthy Nuclei (%) [12]: 11% | Population Hoechst High Intensity Objects (%) [12]: 28% | Population Membrane Permeable-Phenotype (%) [12]: 11% | Population Mitochondria Different-Phenotype (%) [12]: 94% | Population Mitotic Cells (%) [12]: 16% | Population Normal (%) [12]: 71% | Population Pyknosed Nuclei (%) [12]: 77% | Population Tubulin-Different-Phenotype (%) [12]: 88% | Total Cell Count [12]: 202
